These results are taken from ChEMBL document CHEMBL1121964, “Potential neuroleptic agents. 2,6-Dialkoxybenzamide derivatives with potent dopamine receptor blocking activities” (J Med Chem, 1982).

Data set [1] relates to Rattus norvegicus. Kind of data set: The dosage at which 50% of the animals were cataleptic was measured after (ip) administration in male Sprague-Dawley rats. It counts as functional. In outline:
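Eight rats per dose level were tested. Both forelimbs were placed on a 7-cm-high horizontal bar, and failure to step off within 60 s counted as cataleptic. Testing was done 1, 2, 4, 8 and 24 h post-dose. ED50 with 95% confidence interval came from probit analysis of each compound's peak cataleptic effect.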

Data set [2] can be described thus: The acute toxicity was assessed after (ip) administration in male Sprague-Dawley rats. The data set is classed as organism-based. As to conditions: rat, in vivo.
Data set [3] relates to Rattus norvegicus. Kind of data set: In vivo blocking of apomorphine induced hyperactivity following 1 mg/kg i.p. in rats after 60 min. The data set is classed as functional. As to conditions: ip, 1 h, route intraperitoneal. In outline: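 Male Sprague-Dawley rats (250-300 g) were dosed ip with test compound in saline or water 60 min before apomorphine 1 mg/kg sc into the neck. Behavior was scored at 5, 20, 40 and 60 min. It was calculated by Theil's method with Sen's tie correction, with a 90% confidence interval.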

Data set [4] relates to Rattus norvegicus. Kind of data set: In vivo blocking of apomorphine induced stereotypies following 1 mg/kg i.p. in rats after 60 min. Conditions: ip, 1 h, route intraperitoneal. The data set is classed as functional. In outline:
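Male Sprague-Dawley rats (250-300 g) received test compound ip in saline or water 60 min before sc apomorphine 1 mg/kg given into the neck. Stereotypy strength was scored at 5, 20, 40 and 60 min. It was derived by Theil's method with Sen's correction for ties, with a 90% confidence interval.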

A value given as a limit tells only on which side of the number the result lay.

Regarding `CCN1CCC[C@H]1CNC(=O)c1c(OC)ccc(Br)c1OC.Cl`, the 50% effect level in the data set on Rattus norvegicus [1] (ED50) was put at a dose of 24.5 µmol/kg. The compound also came in with a 50% lethal dose (LD50) in data set [2] of 794 µmol/kg.
Take `CCN1CCC[C@H]1CNC(=O)c1c(OC)ccc(Cl)c1OC.Cl`: the 50% effective dose (ED50) in the data set with Rattus norvegicus [3] stood at 5.6 µmol/kg; in the data set on Rattus norvegicus [4] it was 11.7 µmol/kg. In data set [2], this compound returned a 50% lethal dose (LD50) of roughly 826 µmol/kg.
As to `CCOc1ccc(Br)c(OCC)c1C(=O)NC[C@@H]1CCCN1CC.Cl`, the ED50 with Rattus norvegicus [1] is 8.9 µmol/kg; with Rattus norvegicus [3], 0.47 µmol/kg; in the data set with Rattus norvegicus [4], 1.9 µmol/kg. This compound also registered a median lethal dose (LD50) in data set [2] of 206 µmol/kg.
With `CCN1CCC[C@@H]1CNC(=O)c1c(OC)ccc(Br)c1OC`, the ED50 with Rattus norvegicus [3] is 120 µmol/kg; in the data set with Rattus norvegicus [4], greater than 196 µmol/kg.
For the compound `CCN1CCC[C@@H]1CNC(=O)c1c(OC)c(Br)cc(Br)c1OC`, the ED50 in the data set with Rattus norvegicus [3] was 13.1 µmol/kg; in the data set on Rattus norvegicus [4] it was greater than 82 µmol/kg. In data set [2], the 50% lethal dose (LD50) amounted to 159 µmol/kg.
For the compound `CCN1CCCC1CNC(=O)c1c(OC)c(Cl)cc(Br)c1OC` (stereo not drawn), the ED50 in the data set with Rattus norvegicus [1] is 5 µmol/kg; in the data set on Rattus norvegicus [3], 3.9 µmol/kg; with Rattus norvegicus [4], 7.3 µmol/kg. In data set [2], this compound returned an LD50 of 206 µmol/kg.
Taken in the same sequence, the figures for `CCN1CCCC1CNC(=O)c1c(OC)c(Cl)cc(Cl)c1OC` (stereo not drawn) were 16.8 µmol/kg, 3.1 µmol/kg, 5.4 µmol/kg and 224 µmol/kg.
Consider `CCN1CCC[C@H]1CNC(=O)c1c(OC)c(Br)cc(Br)c1OC`, for which the ED50 in the data set on Rattus norvegicus [1] worked out at 5.3 µmol/kg; with Rattus norvegicus [3] it was 0.44 µmol/kg; with Rattus norvegicus [4], 2.1 µmol/kg.
Take `CCN1CCCC1CNC(=O)c1c(Cl)cccc1Cl` (stereo not drawn): the ED50 in the data set with Rattus norvegicus [3] and in the data set with Rattus norvegicus [4] was greater than 80 µmol/kg each time.
`CCN1CCCC1CNC(=O)c1c(OC)ccc(Cl)c1OC` (stereo not drawn): the values for the ED50 in the data set with Rattus norvegicus [3] and in the data set on Rattus norvegicus [4] were 30.8 µmol/kg and 42.7 µmol/kg, respectively.
Turning to `CCN1CCCC1CNC(=O)c1c(OC)c(Br)cc(Br)c1OC.Cl` (stereo not drawn), the ED50 was 8.2 µmol/kg in the data set with Rattus norvegicus [1], 1.15 µmol/kg in the data set with Rattus norvegicus [3] and 4.6 µmol/kg with Rattus norvegicus [4]. The same compound displayed an LD50 in data set [2] of 177 µmol/kg.
Consider `CCOc1cccc(OCC)c1C(=O)NCC1CCCN1CC` (stereo not drawn), for which the ED50 in the data set on Rattus norvegicus [3] was 23.4 µmol/kg; in the data set with Rattus norvegicus [4] it was greater than 40 µmol/kg.
As for `CCOc1ccc(Cl)c(OCC)c1C(=O)NCC1CCCN1CC` (stereo not drawn), the ED50 in the data set with Rattus norvegicus [1] stood at 31 µmol/kg; with Rattus norvegicus [3], 2.8 µmol/kg; in the data set on Rattus norvegicus [4] it was 7.2 µmol/kg.
On to `CCN1CCCC1CNC(=O)c1c(OC)ccc(Br)c1OC.Cl` (stereo not drawn), for which the ED50 with Rattus norvegicus [1] stood at 47 µmol/kg; in the data set with Rattus norvegicus [3], 12.8 µmol/kg; in the data set with Rattus norvegicus [4] it was 21.3 µmol/kg. Also, in data set [2], the 50% lethal dose (LD50) came to 817 µmol/kg.
As for `CCN1CCCC1CNC(=O)c1c(OC(C)C)cccc1OC(C)C.Cl` (stereo not drawn), the ED50 in the data set with Rattus norvegicus [3] and with Rattus norvegicus [4] was greater than 80 µmol/kg throughout. For the same compound, the LD50 in data set [2] was roughly 160 µmol/kg.
Regarding `COc1ccc(Br)c(OC)c1C(=O)NCC1CCCN1` (stereo not drawn), the ED50 in the data set on Rattus norvegicus [3] is 47 µmol/kg; in the data set with Rattus norvegicus [4] it was 100 µmol/kg.
Taken in the same sequence, the figures for `CCN(CC1CCCN1CC)C(=O)c1c(OC)c(Br)cc(Br)c1OC` (stereo not drawn) were greater than 80 µmol/kg and greater than 80 µmol/kg.
On to `CCOc1ccc(Br)c(OCC)c1C(=O)NCC1CCCN1CC` (stereo not drawn), for which the ED50 in the data set on Rattus norvegicus [1] was determined as 15.7 µmol/kg; in the data set with Rattus norvegicus [3], 1.1 µmol/kg; in the data set with Rattus norvegicus [4], 4.7 µmol/kg.
The corresponding values for `O=C(CCCN1CCC(O)(c2ccc(Cl)cc2)CC1)c1ccc(F)cc1` [HALOPERIDOL] are 0.67 µmol/kg, 0.29 µmol/kg and 0.27 µmol/kg.
In the case of `CCN1CCCC1CNC(=O)c1cc(S(N)(=O)=O)ccc1OC` (stereo not drawn) [SULPIRIDE], the ED50 was 161 µmol/kg with Rattus norvegicus [1], 65.6 µmol/kg in the data set on Rattus norvegicus [3] and 212 µmol/kg in the data set with Rattus norvegicus [4].
